Here are results for 12 compounds from ChEMBL document CHEMBL4017470, “One drug for two targets: Biological evaluation of antiretroviral agents endowed with antiproliferative activity” (Bioorg Med Chem Lett, 2017).

Series [1] in a line: Apparent permeability of the compound in phosphate buffer at pH 7.4 by PAMPA. In kind it is physicochemical. (In general: PAMPA measures passive passage across an artificial lipid membrane.)
The next series deals with Ramos. Briefly: Growth inhibition of human Ramos cells after 2 days by MTT assay. Particulars: 48 h. In kind it is functional, cell-based. For orientation: Tetrazolium assays rely on reduction of a dye to a coloured formazan, in cell work by metabolically active cells.
A short description of series [2]: Cytotoxicity against human TZM-b1 cells by XTT assay. In kind it is cell-based. Particulars: read-out: LD50 (the source's name).
The nature of series [3]: Selectivity index, ratio of IC50 for HEK293 cells to IC50 for human Ramos cells. In kind it is functional.
The nature of series [4]: Selectivity index, ratio of IC50 for HEK293 cells to IC50 for human MCF7 cells. The series is classed as functional.
The test system of another series is HEK293. Briefly: Growth inhibition of HEK293 cells after 2 days by MTT assay. The series is classed as cell-based. Particulars: Homo sapiens, HEK293, 48 h.
Series [5] concerns HT-29. Briefly: Down regulation of c-Myc expression in human HT-29 cells assessed as c-Myc expression level at 1 uM after 48 hrs by RT-qPCR analysis relative to control. The series is classed as functional. In a few lines:
(§1)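 HT-29 cells were incubated 48 h with compound, with DMSO as the vehicle control and resveratrol as the positive control. Total RNA was extracted, reverse-transcribed to cDNA, and hTERT or c-Myc quantified by RT-qPCR. Expression was normalized to β-actin and given as % of the DMSO control (100%). At least three measurements per case; mean ± SEM; one-sample t-test.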
(In qPCR the cycle at which signal appears reflects the starting amount.)

Series [6] deals with HT-29. Briefly: Growth inhibition of human HT-29 cells after 2 days by MTT assay. In kind it is functional, cell-based. Particulars: HT-29, 48 h.
The nature of series [7]: Selectivity index, ratio of IC50 for HEK293 cells to IC50 for human HT-29 cells. In kind it is functional.
The nature of series [8]: Growth inhibition of BAEC after 2 days by MTT assay. The series is classed as cell-based. Particulars: Bos taurus, 48 h.
A short description of series [9]: Selectivity index, ratio of IC50 for BAEC cells to IC50 for human Ramos cells. In kind it is functional.
Series [10] relates to HT-29. Briefly: Down regulation of hTERT expression in human HT-29 cells assessed as hTERT expression level at 1 uM after 48 hrs by RT-qPCR analysis relative to control. In kind it is functional. Summed up: as §1
Series [11] is described as follows: Selectivity index, ratio of IC50 for BAEC cells to IC50 for human MCF7 cells. In kind it is functional.
The nature of series [12]: Selectivity index, ratio of IC50 for BAEC cells to IC50 for human HT-29 cells. The series is classed as functional.
The test system of series [13] is Human immunodeficiency virus 1. Briefly: Antiviral activity against HIV-1 NL4.3 infected in human TZM-b1 cells pretreated for 1 hr followed by viral infection measured after 2 days by CPRG assay. The series is classed as functional, cell-based. Particulars: Human immunodeficiency virus 1, NL4.3, TZM-b1.
The nature of series [14]: Metabolic stability in human liver microsomes at 50 uM measured after 60 mins in presence of NADPH generating system by LC-UV-MS method. In kind it is ADME, microsome. Particulars: read-out: Stability.
Series [15] can be described thus: Aqueous solubility of the compound in water at 1 mg after 24 to 36 hrs by LC-MS/MS analysis. The series is classed as physicochemical.
In a further series the test system is MCF7. Briefly: Growth inhibition of human MCF7 cells after 2 days by MTT assay. The series is classed as functional, cell-based. Particulars: MCF7, 48 h.
Series [16] relates to HT-29. Briefly: Down regulation of hTERT expression in human HT-29 cells assessed as hTERT expression level at 20 uM after 48 hrs by RT-qPCR analysis relative to control. In kind it is functional. In a few lines:
as §1

The test system of series [17] is HT-29. Briefly: Down regulation of c-Myc expression in human HT-29 cells assessed as c-Myc expression level at 20 uM after 48 hrs by RT-qPCR analysis relative to control. The series is classed as functional. Summed up:
as §1

Series [18] deals with HT-29. Briefly: Down regulation of c-Myc expression in human HT-29 cells assessed as c-Myc expression level at 5 uM after 48 hrs by RT-qPCR analysis relative to control. In kind it is functional. In a few lines:
as §1

The subject of series [19] is HT-29. Briefly: Down regulation of hTERT expression in human HT-29 cells assessed as hTERT expression level at 5 uM after 48 hrs by RT-qPCR analysis relative to control. The series is classed as functional. In a few lines: as §1

Values after ≈ are worked out from the molar mass of the structure shown.

Usually Papp stands for a coefficient for how fast a substance crosses the barrier. With `Cn1c(=O)c2c(ncn2C)n(C)c1=O` [CAFFEINE], the Papp in series [1] was below 0.1 ×10⁻⁶ cm/s.
The term IC50 denotes the point on the concentration scale where inhibition reaches its midpoint. As usually defined, the solubility is the concentration that dissolves in the medium under given conditions. A lower solubility goes with a poorly soluble substance. Turning to `O=C1N=C(Nc2ccc(F)c(Cl)c2)S/C1=C\c1ccc(-c2ccc(C(=O)O)c(O)c2)o1`, the IC50 in the series on Ramos is 3.1 µM; in the series with HEK293, 12 µM; in the series on HT-29 [6], 1.1 µM; in series [8], 25 µM; in series [13], 1 µM; with MCF7, 13 µM. In [2], the CC50 was above 50 µM. The “Ratio IC50” value was 3.9 in [3]; 0.92 in series [4]; 10.91 in [7]; 8 in [9]; 1.92 in [11]; 22.72 in series [12]. Besides, the Activity in the series on HT-29 [5] is reported as 60%; in the series with HT-29 [10], 53%. Further, the Papp in series [1] amounted to 1.58 ×10⁻⁶ cm/s. The remaining at 1 h, 50 µM in series [14] came to 99.1%. This compound also gave a solubility in series [15] of 11.8 µM (≈ 5.41 µg/mL).
With `O=C(O)c1ccc(-c2ccc(/C=C3\SC(=S)N(CCc4ccc(Cl)c(Cl)c4)C3=O)o2)cc1O`, the IC50 in the series on Ramos was above 100 µM; with HEK293, 29 µM; in the series with HT-29 [6], above 100 µM; in series [8], 86 µM; in series [13], 4.8 µM; in the series with MCF7, above 100 µM. The CC50 in series [2] was above 50 µM. Also, the “Ratio IC50” value in series [3] is recorded as below 0.29; in series [4], below 0.29; in [7], below 0.29; in [9] it was below 0.86; in series [11], below 0.86; in [12], below 0.86.
Consider `O=C1/C(=C/c2ccc(-c3cc(C(F)(F)F)ccc3Cl)o2)SC(=S)N1Cc1ccc(F)cc1`, for which the IC50 amounted to 4.1 µM in the series with Ramos; 2.4 µM in the series with HEK293; 4.6 µM with HT-29 [6]; 2.2 µM in series [8]; 17.3 µM in series [13]; 1.2 µM in the series with MCF7. In addition, the CC50 in series [2] was above 50 µM. For the same compound, the “Ratio IC50” value in series [3] is listed as 0.59; in series [4] it was 2; in [7] it was 0.52; in series [9] it was 0.53; in [11] it was 1.83; in series [12], 0.48. Moreover, the Activity with HT-29 [5] worked out at 69%; with HT-29 [10], 37%.
For `Cc1nnc(C(=O)NC(C)(C)c2nc(C(=O)NCc3ccc(F)cc3)c(O)c(=O)n2C)o1` [RALTEGRAVIR], in [2], the CC50 was above 50 µM. For the same compound, in [13], the IC50 was 0.021 µM.
`CCc1ccc(CCNC2=NC(=O)/C(=C/c3ccc(-c4ccc(C(=O)O)c(O)c4)o3)S2)cc1`: the IC50 stood at 37 µM in the series with Ramos; 3.4 µM with HEK293; 26 µM with HT-29 [6]; 20 µM in series [8]; 1 µM in series [13]; 4.5 µM with MCF7. In series [2], the CC50 was above 50 µM. Also, the “Ratio IC50” value in [3] is recorded as 0.09; in series [4], 0.76; in [7], 0.13; in [9], 0.54; in [11] it was 4.44; in series [12] it was 0.77. Moreover, the Activity with HT-29 [16] is given as 56%; in the series on HT-29 [17], 67%.
Turning to `Oc1ccc(/C=C/c2cc(O)cc(O)c2)cc1` [RESVERATROL], the IC50 was found to be 37 µM in the series with Ramos; 17 µM in the series on HEK293; 137 µM in the series with HT-29 [6]; 57 µM in series [8]; 34 µM in the series with MCF7. The Activity in the series on HT-29 [5] amounted to 47%; in the series on HT-29 [10] it was 28%.
For `O=C1N=C(NCCc2ccc(Cl)c(Cl)c2)S/C1=C\c1ccc(-c2ccc(C(=O)O)c(O)c2)o1`, the IC50 is above 100 µM in the series with Ramos; above 100 µM in the series with HEK293; above 100 µM with HT-29 [6]; above 100 µM in series [8]; 1.8 µM in series [13]; above 100 µM with MCF7. Moreover, the CC50 in [2] is above 50 µM.
As to `C[C@]12CC[C@H]3[C@@H](CCC4=CC(=O)CC[C@@]43C)[C@@H]1CC[C@@H]2O` [TESTOSTERONE], in [14], the remaining at 1 h, 50 µM was 76.2%.
For `O=C1/C(=C/c2ccc(-c3cc(C(F)(F)F)ccc3Cl)o2)SC(=S)N1Cc1ccc(Cl)cc1`, the IC50 was determined as 3.8 µM with Ramos; 4.2 µM in the series on HEK293; 8.3 µM in the series on HT-29 [6]; 2.4 µM in series [8]; 6.9 µM in series [13]; 1.13 µM in the series on MCF7. In addition, the CC50 in series [2] was above 50 µM. Moreover, the Activity with HT-29 [18] came to 100%; in the series with HT-29 [19] it was 53%. Further, the “Ratio IC50” value in series [3] was 1.1; in series [4] it was 3.72; in series [7] it was 0.51; in series [9], 0.63; in [11], 2.12; in series [12], 0.29.
As to `CC(C)NCC(O)COc1cccc2ccccc12` (stereo not drawn) [PROPRANOLOL], the Papp in series [1] was 9.68 ×10⁻⁶ cm/s.
For the compound `O=C1N=C(N2CCOCC2)S/C1=C\c1ccc(-c2ccc(C(=O)O)c(O)c2)o1`, the IC50 in the series with Ramos came out at 3.14 µM; in the series on HEK293, 53 µM; with HT-29 [6] it was 2.3 µM; in series [8], 76 µM; in series [13], 13.4 µM; with MCF7 it was 21 µM. In addition, the CC50 in [2] is above 50 µM. Also, the “Ratio IC50” value in series [3] was determined as 16.9; in series [4] it was 2.52; in [7] it was 23.04; in series [9], 24.2; in [11] it was 3.62; in [12], 33.04. The Activity came to 60% in the series on HT-29 [5] and 51% in the series with HT-29 [10]. The Papp in series [1] came out at 1.28 ×10⁻⁶ cm/s. Moreover, the remaining at 1 h, 50 µM in series [14] was found to be 98.7%. In [15], this compound registered a solubility of 9.7 µM (≈ 3.88 µg/mL).
